Assay [1] in a line: Inhibition of importin-beta binding to immobilized GST-IBB domain of importin alpha at 50 uM by surface plasmon resonance assay. (In general: In SPR one partner is held on a chip, and binding of the other changes the refractive index at the surface.)
Assay [2] concerns FGM. Nature of the assay: Selectivity ratio of IC50 for importin alpha/beta-mediated nuclear transportation of Alexa555-BSA-NLS to IC50 for importin alpha/beta-mediated nuclear transportation of Alexa555-GST-M9 in human FGM cell nucleus. It is filed as cell-based.
Assay [3] deals with FGM. Nature of the assay: Inhibition of importin alpha/beta-mediated nuclear transportation of Alexa555-BSA-NLS in human FGM cell nucleus at 500 uM after 30 mins by fluorescence microscopy. Format: cell-based.
A short description of assay [4]: Inhibition of importin-beta binding to immobilized GST-FG domain of Nup153 at 50 uM by surface plasmon resonance assay.
Assay [5] in a line: Inhibition of importin-beta binding to immobilized GST-RanQLGTP at 50 uM by surface plasmon resonance assay.
Assay [6] is described as follows: Inhibition of importin alpha/beta-mediated nuclear transportation of Alexa555-BSA-NLS in human FGM cell nucleus after 30 mins by fluorescence microscopy. It is filed as cell-based.
For assay [7], the system named is FGM. Nature of the assay: Inhibition of importin alpha/beta-mediated nuclear transportation of Alexa555-GST-M9 in human FGM cell nucleus at 500 uM after 30 mins by fluorescence microscopy. Format: cell-based. Summed up: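 Transportin-dependent import measured the same way in permeabilized FGM cells, with 0.5 μM Alexa555-GST-M9 cargo in place of BSA-NLS. Conditions: 3 mg/ml HeLa cytosol, ATP-regenerating system, 0.2 mM GTP, 1% DMSO, 30 min at 30°C. Positive control was 1 mg/ml WGA. Nuclear cargo fluorescence quantified per nucleus by automated imaging.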

The text below walks through data of ChEMBL document CHEMBL1828601, “Small molecule peptidomimetic inhibitors of importin α/β mediated nuclear transport” (Bioorg Med Chem, 2010).

Activity calls are given as the source filed them. The rule behind the calls is not given here.

By Kd is commonly meant a measure of binding affinity in units of concentration. As a reminder, the IC50 is the concentration at which inhibition is half-maximal. Higher therefore signals weaker potency in that assay. In the case of `CC[C@H](C)[C@H](N)C(=O)Nc1ccc(C(=O)N[C@@H](CCc2ccccc2)C(=O)O)cc1OCc1ccccc1`, the Kd in assay [1] came to 0.042 µM; in assay [4], 0.016 µM; in assay [5], 0.061 µM. For the same molecule, the Ratio IC50 with FGM [2] was over 15. Also, in the assay on FGM [3], the inhibition result was “Active”. The IC50 in assay [6] was 106 µM.

`C[C@H](N)C(=O)N1C[C@@H](C(=O)NCCc2c[nH]cn2)[C@H](C(=O)NCCc2c[nH]c3ccccc23)C1`: the inhibition entry in the assay on FGM [7] and in the assay with FGM [3] was “inactive” throughout.

With `NCCCCNC(=O)[C@@H]1CN(C(=O)[C@@H](N)CO)C[C@H]1C(=O)NCCc1ccc2ccccc2c1`, the inhibition result in the assay with FGM [7] and in the assay with FGM [3] was “inactive” in each case.

Turning to `N[C@@H](Cc1ccc2ccccc2c1)C(=O)N1C[C@@H](C(=O)NCCc2c[nH]cn2)[C@H](C(=O)NCCc2c[nH]c3ccccc23)C1`, the inhibition entry in the assay with FGM [7] and in the assay on FGM [3] was “Active” in each case.

As to `CC[C@H](C)[C@H](NC(=O)c1ccc(NC(=O)[C@@H](N)Cc2ccc3ccccc3c2)c(OCc2c[nH]cn2)c1)C(=O)O`, the inhibition result in the assay with FGM [7] and in the assay on FGM [3] was “Active” each time.

With `CC[C@H](C)[C@H](NC(=O)c1ccc(NC(=O)[C@@H](N)Cc2ccccc2)c(OCc2c[nH]cn2)c1)C(=O)O`, the inhibition entry with FGM [7] and with FGM [3] was “inactive” in each case.

Regarding `CSCC[C@H](N)C(=O)N1C[C@@H](C(=O)NCCc2c[nH]cn2)[C@H](C(=O)NCCc2c[nH]c3ccccc23)C1`, the inhibition entry in the assay on FGM [7] and in the assay with FGM [3] was “inactive” each time.

With `NCCCCNC(=O)[C@@H]1CN(C(=O)[C@@H](N)Cc2ccc3ccccc3c2)C[C@H]1C(=O)NCCc1ccc2ccccc2c1`, the inhibition result with FGM [7] and with FGM [3] was “inactive” each time.

As for `CC[C@H](C)[C@H](NC(=O)c1ccc(NC(=O)[C@@H](N)Cc2ccc(Cl)cc2)c(OCc2c[nH]cn2)c1)C(=O)O`, the inhibition result in the assay with FGM [7] and in the assay on FGM [3] was “inactive” in each case.

Regarding `CC[C@H](C)[C@H](NC(=O)c1ccc(NC(=O)[C@@H](N)C(C)C)c(OCc2c[nH]cn2)c1)C(=O)O`, the inhibition entry in the assay with FGM [7] and with FGM [3] was “inactive” in each case.

In the case of `N[C@@H](Cc1ccccc1)C(=O)N1C[C@@H](C(=O)NCCc2c[nH]cn2)[C@H](C(=O)NCCc2c[nH]c3ccccc23)C1`, the inhibition entry in the assay on FGM [7] and with FGM [3] was “Active” in each case.

With `CC[C@H](C)[C@H](NC(=O)c1ccc(NC(=O)[C@@H](N)CC(C)C)c(OCc2c[nH]cn2)c1)C(=O)O`, the inhibition result in the assay with FGM [7] and with FGM [3] was “inactive” each time.

On to `CC[C@@H](C)[C@H](N)C(=O)Nc1ccc(C(=O)N[C@@H](CCc2ccccc2)C(=O)O)cc1OCc1ccc(Cl)cc1`, for which the inhibition entry in the assay with FGM [7] and in the assay on FGM [3] was “Active” throughout.

`N[C@@H](CC(=O)O)C(=O)N1C[C@@H](C(=O)NCCc2c[nH]cn2)[C@H](C(=O)NCCc2c[nH]c3ccccc23)C1`: the inhibition entry in the assay with FGM [7] and in the assay with FGM [3] was “inactive” throughout.
